Source: article PMC4764504 (Journal of medicinal chemistry, 2015)
Values joined by “and” are separate entries in the source; they are usually repeats but may differ in a detail not shown here. Equal entries are not always repeated.

Tests used:
[1] = system: DBT glioma cells; assay: Competitive amino acid cell uptake assays; format: cell-based, mouse; conditions: 60 s, 37 °C
Outline: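 Mouse DBT glioma cells were seeded at 1 × 10⁵ cells/well and grown 48 h in 10% FBS DMEM under 5% CO₂. Cells were washed twice in 37 °C buffer, then exposed for 60 s at 37 °C, pH 7.40, to the radiotracer. Buffers were Na phosphate-buffered saline or choline-substituted Na-free buffer. Controls had 10 mM sucrose; BCH was 10 mM. Cells were washed with ice-cold buffer, lysed in 0.2% SDS/0.2 M NaOH, γ-counted, and normalized to added activity and BCA protein. Values are % of control, triplicate × two plates.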

[2] = system: BALB/c Mice with Subcutaneous Flank DBT Tumors; assay: Whole body biodistribution in mice with subcutaneous DBT gliomas; format: in vivo, mouse; conditions: for biodistribution, tumor uptake: subcutaneous DBT tumor
Outline: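 Male BALB/c mice carried subcutaneous flank DBT tumors (5 × 10⁵ cells) and were used at day 14. Under 1% isoflurane–oxygen, each received ~56 μCi (2.07 MBq) of ⁷⁶Br-labelled or 45 μCi (1.67 MBq) of ¹²³I-labelled test compound by tail vein in 0.9% saline. Mice were killed at 5 min, 30 min, 1, 3 and 24 h (n = 4 per time). Tissues were weighed and γ-counted with decay correction, giving % ID/g.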

[3] = system: mice with intracranial DBT gliomas; assay: Small animal PET/CT imaging in mice with intracranial DBT gliomas; format: in vivo, mouse; conditions: PET; for SUV tumor uptake: intracranial DBT tumor
Outline: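 Four male BALB/c mice carried intracranial DBT gliomas (1 × 10⁴ cells, right mid-cerebrum) and were imaged 14 days after implantation. Under 1% isoflurane–oxygen, each received ~55 μCi (~2.04 MBq) of ⁷⁶Br-labelled test compound by tail vein in 0.9% saline. Imaging was dynamic PET/CT for 0–60 min, then 15-min static scans at 3 and 24 h. Read-out was SUV. Tumors were confirmed afterwards by H&E on fixed brains.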

[4] = 50–60 min (summed) after injection

## C[C@](N)(/C=C/[76Br])C(=O)O [[^76Br]5, (S)-amino-2-methyl-4-[^76Br]-bromo-3-(E)-butenoic acid]
[1]; Na BCH condition (BCH 10 mM, system L inhibitor, sodium buffer)
  uptake relative to control: 43 ± 8.5%
[1]; choline + BCH (sodium-free, Cho-BCH)
  uptake compared to sodium control: 25 ± 4.1%
[1]; choline control (sodium-free, Cho-sucrose)
  uptake compared to the sodium control: 46 ± 10%
[1]; in the presence of MeAIB (10 mM, system A inhibitor), sodium buffer
  uptake relative to the control: 56 ± 12%
[2]; 5 min after i.v. injection
  biodistribution, blood: 5.75 ± 0.44 % ID/g
  biodistribution, bone: 2.13 ± 0.43 % ID/g
  biodistribution, brain: 0.54 ± 0.04 % ID/g
  biodistribution, fat: 1.36 ± 0.38 % ID/g
  biodistribution, heart: 2.92 ± 0.29 % ID/g
  biodistribution, kidney: 47.50 ± 4.26 % ID/g
  biodistribution, liver (all): 4.57 ± 0.27 % ID/g
  biodistribution, lung: 6.20 ± 0.41 % ID/g
  biodistribution, muscle: 1.54 ± 0.18 % ID/g
  biodistribution, pancreas: 27.0 ± 7.2 % ID/g and 27.04 ± 7.15 % ID/g
  biodistribution, spleen: 8.20 ± 0.71 % ID/g
  biodistribution, tumor uptake: 2.5 ± 0.64 % ID/g and 2.52 ± 0.64 % ID/g
[2]; 30 min after i.v. injection
  biodistribution, blood: 1.66 ± 0.16 % ID/g
  biodistribution, bone: 1.95 ± 0.29 % ID/g
  biodistribution, brain: 0.42 ± 0.02 % ID/g
  biodistribution, fat: 0.85 ± 0.71 % ID/g
  biodistribution, heart: 2.21 ± 0.18 % ID/g
  biodistribution, kidney: 8.95 ± 0.91 % ID/g
  biodistribution, liver (all): 1.63 ± 0.33 % ID/g
  biodistribution, lung: 1.73 ± 0.16 % ID/g
  biodistribution, muscle: 1.75 ± 0.77 % ID/g
  biodistribution, pancreas: 24.35 ± 4.06 % ID/g
  biodistribution, spleen: 4.05 ± 0.55 % ID/g
  biodistribution, tumor uptake: 3.8 ± 0.95 % ID/g and 3.79 ± 0.95 % ID/g
[2]; 1 h after i.v. injection
  biodistribution, blood: 1.22 ± 0.19 % ID/g
  biodistribution, bone: 1.18 ± 0.64 % ID/g
  biodistribution, brain: 0.38 ± 0.04 % ID/g
  biodistribution, fat: 0.31 ± 0.20 % ID/g
  biodistribution, heart: 1.67 ± 0.27 % ID/g
  biodistribution, kidney: 5.49 ± 0.98 % ID/g
  biodistribution, liver (all): 1.03 ± 0.48 % ID/g
  biodistribution, lung: 1.15 ± 0.22 % ID/g
  biodistribution, muscle: 0.98 ± 0.12 % ID/g
  biodistribution, pancreas: 14.31 ± 8.12 % ID/g
  biodistribution, spleen: 2.30 ± 0.82 % ID/g
  biodistribution, tumor uptake: 3.7 ± 0.4 % ID/g and 3.72 ± 0.43 % ID/g
[2]; 3 h after i.v. injection
  biodistribution, blood: 0.87 ± 0.44 % ID/g
  biodistribution, bone: 0.46 ± 0.20 % ID/g
  biodistribution, brain: 0.31 ± 0.06 % ID/g
  biodistribution, fat: 0.17 ± 0.04 % ID/g
  biodistribution, heart: 0.67 ± 0.15 % ID/g
  biodistribution, kidney: 1.29 ± 0.43 % ID/g
  biodistribution, liver (all): 0.34 ± 0.09 % ID/g
  biodistribution, lung: 0.54 ± 0.07 % ID/g
  biodistribution, muscle: 0.4 ± 0.20 % ID/g
  biodistribution, pancreas: 2.48 ± 1.17 % ID/g
  biodistribution, spleen: 0.59 ± 0.21 % ID/g
  biodistribution, tumor uptake: 1.65 ± 0.40 % ID/g
[2]; 24 h after i.v. injection
  biodistribution, blood: 0.37 ± 0.04 % ID/g
  biodistribution, bone: 0.1 ± 0.04 % ID/g
  biodistribution, brain: 0.09 ± 0.01 % ID/g
  biodistribution, fat: 0.04 ± 0.01 % ID/g
  biodistribution, heart: 0.13 ± 0.02 % ID/g
  biodistribution, kidney: 0.23 ± 0.02 % ID/g
  biodistribution, liver (all): 0.1 ± 0.02 % ID/g
  biodistribution, lung: 0.27 ± 0.05 % ID/g
  biodistribution, muscle: 0.08 ± 0.01 % ID/g
  biodistribution, pancreas: 0.17 ± 0.02 % ID/g
  biodistribution, spleen: 0.18 ± 0.03 % ID/g
  biodistribution, tumor uptake: 0.25 ± 0.03 % ID/g
[2]; normal brain, through 3 h after injection
  brain uptake, fold higher than with [^123I]8: 2- to 3 fold
[2]; subcutaneous DBT tumors, around 30 min to an hour postinjection
  maximal tumor uptake: 3.7–3.8 % ID/g
[2]; thyroid, 5 min after i.v. injection
  biodistribution, thyroid: 3.60 ± 0.69 % ID/g
[2]; thyroid, 5 min after injection
  thyroid uptake: 3.6 ± 0.7 % ID/organ
[2]; thyroid, 30 min after i.v. injection
  biodistribution, thyroid: 1.63 ± 0.12 % ID/g
[2]; thyroid, 1 h after i.v. injection
  biodistribution, thyroid: 1.26 ± 0.18 % ID/g
[2]; thyroid, 3 h after i.v. injection
  biodistribution, thyroid: 0.53 ± 0.08 % ID/g
[2]; thyroid, 24 h after i.v. injection
  biodistribution, thyroid: 0.17 ± 0.06 % ID/g
[3]; [4]
  tumor/brain SUV ratio: 1.70 ± 0.26
  SUV tumor uptake: 0.63 ± 0.06
[3]; 3 h after injection
  tumor/brain SUV ratio: 2.67 ± 0.15
  SUV tumor uptake: 0.70 ± 0.13
[3]; 24 h after injection
  tumor/brain SUV ratio: 3.05 ± 0.30
